Assay results as given in ChEMBL document CHEMBL1275287, “Synthesis and molluscicidal evaluation of some new pyrazole, isoxazole, pyridine, pyrimidine, 1,4-thiazine and 1,3,4-thiadiazine derivatives incorporating benzofuran moiety” (Eur J Med Chem, 2010).
Calls of active or inactive are those of the source. No cut-off for these calls is given here.

How the values were obtained:
Type in all cases: functional, organism-based
Biomphalaria alexandrina [1] = assay: Molluscicidal activity against Biomphalaria alexandrina at 1 ppm after 24 hrs
Method in brief: (§1)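 Field-collected snails (about 7 mm shell diameter) held in the lab 10 days before testing and fed lettuce daily. Compound dissolved with two drops Tween 20 plus 2 mL DMSO, then suspended in untreated raw Nile/canal water in aerated glass jars. Three concentrations between 1 and 10 ppm; ten snails per jar, 24 h at 25 °C. Triplicate runs; mean killed snails recorded. Controls received water with Tween 20/DMSO only.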

Biomphalaria alexandrina [2] = assay: Molluscicidal activity against Biomphalaria alexandrina at 5 ppm after 24 hrs; method in brief: as §1
Biomphalaria alexandrina [3] = assay: Molluscicidal activity against Biomphalaria alexandrina at 10 ppm after 24 hrs; method in brief: as §1

c1ccc(-n2cc(C3CC(c4cc5ccccc5o4)=NO3)c(-c3cc4ccccc4o3)n2)cc1 (stereo unspecified)
Activity (Biomphalaria alexandrina [1]): inactive | Activity (Biomphalaria alexandrina [2]): inactive | Activity (Biomphalaria alexandrina [3]): inactive

O=C(c1cc2ccccc2o1)C(Br)C(Br)c1cn(-c2ccccc2)nc1-c1cc2ccccc2o1 (stereo unspecified)
Activity (Biomphalaria alexandrina [1]): inactive | Activity (Biomphalaria alexandrina [2]): inactive | Activity (Biomphalaria alexandrina [3]): inactive

c1ccc(-n2cc(C3CC(c4cc5ccccc5o4)=NN3)c(-c3cc4ccccc4o3)n2)cc1 (stereo unspecified)
Activity (Biomphalaria alexandrina [1]): inactive | Activity (Biomphalaria alexandrina [2]): Active | Activity (Biomphalaria alexandrina [3]): Active

C(=C1/Sc2nncn2N=C1c1cc2ccccc2o1)/c1cn(-c2ccccc2)nc1-c1cc2ccccc2o1
Activity (Biomphalaria alexandrina [1]): inactive | Activity (Biomphalaria alexandrina [2]): Active | Activity (Biomphalaria alexandrina [3]): Active

N#Cc1c(-c2cn(-c3ccccc3)nc2-c2cc3ccccc3o2)cc(-c2cc3ccccc3o2)nc1N
Activity (Biomphalaria alexandrina [1]): inactive | Activity (Biomphalaria alexandrina [2]): Active | Activity (Biomphalaria alexandrina [3]): Active

O=C(/C=C/c1cn(-c2ccccc2)nc1-c1cc2ccccc2o1)c1cc2ccccc2o1
Activity (Biomphalaria alexandrina [1]): inactive | Activity (Biomphalaria alexandrina [2]): Active | Activity (Biomphalaria alexandrina [3]): Active

O=C(Nc1ccc([N+](=O)[O-])cc1Cl)c1cc(Cl)ccc1O
Activity (Biomphalaria alexandrina [1]): Active | Activity (Biomphalaria alexandrina [2]): Active | Activity (Biomphalaria alexandrina [3]): Active

NC(=S)N1N=C(c2cc3ccccc3o2)CC1c1cn(-c2ccccc2)nc1-c1cc2ccccc2o1 (stereo unspecified)
Activity (Biomphalaria alexandrina [1]): inactive | Activity (Biomphalaria alexandrina [2]): inactive | Activity (Biomphalaria alexandrina [3]): inactive

O=C(/C(Br)=C/c1cn(-c2ccccc2)nc1-c1cc2ccccc2o1)c1cc2ccccc2o1
Activity (Biomphalaria alexandrina [1]): inactive | Activity (Biomphalaria alexandrina [2]): inactive | Activity (Biomphalaria alexandrina [3]): inactive

Cc1cn2c(nc1=O)S/C(=C\c1cn(-c3ccccc3)nc1-c1cc3ccccc3o1)C(c1cc3ccccc3o1)=N2
Activity (Biomphalaria alexandrina [1]): inactive | Activity (Biomphalaria alexandrina [2]): inactive | Activity (Biomphalaria alexandrina [3]): inactive

C(=C1/Sc2ccccc2N=C1c1cc2ccccc2o1)/c1cn(-c2ccccc2)nc1-c1cc2ccccc2o1
Activity (Biomphalaria alexandrina [1]): inactive | Activity (Biomphalaria alexandrina [2]): inactive | Activity (Biomphalaria alexandrina [3]): inactive

S=C1N=C(c2cn(-c3ccccc3)nc2-c2cc3ccccc3o2)CC(c2cc3ccccc3o2)N1 (stereo unspecified)
Activity (Biomphalaria alexandrina [1]): inactive | Activity (Biomphalaria alexandrina [2]): inactive | Activity (Biomphalaria alexandrina [3]): inactive
